Test results taken from ChEMBL document CHEMBL1122792, “Synthesis and biological evaluation of radiolabeled beta-ruthenocenylalanine” (J Med Chem, 1984).

Tests used:
Rattus norvegicus [1] = experiment: Distribution of Radioactivity in thymus of Fisher 344 Rats by intravenous administration of compound after 1 hour expressed as dose/gram; format: ADME, organism-based; conditions: in vivo
Procedure, shortened: (§1)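 Female Fischer 344 rats, 10-12 weeks old (170-200 g), food and water ad libitum; four rats per time point. About 6.3 μCi given in 0.05 mL saline (pH 7.4, filtered) by lateral tail vein under ether anesthesia. Tissues sampled at 5 min, 1 h, 4 h or 1 day. %ID/g computed from injectate standards; mean and range given.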

Rattus norvegicus [2] = experiment: Distribution of Radioactivity in liver of Fisher 344 Rats by intravenous administration of compound after 1 day expressed as dose/gram; format: ADME, organism-based; conditions: in vivo, 24 h
Procedure, shortened: (§2)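 Female Fischer 344 rats, 10-12 weeks old (170-200 g), fed and watered ad libitum; four rats per time point. Each received ~6.3 μCi in 0.05 mL saline (pH 7.4, filtered), given by lateral tail vein under ether anesthesia. Tissues taken at 5 min, 1 h, 4 h and 1 day. Injectate standards used; values as mean % injected dose/g with range.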

Rattus norvegicus [3] = experiment: Distribution of Radioactivity in kidneys of Fisher 344 Rats by intravenous administration of compound after 1 day expressed as dose/gram; format: ADME, organism-based, Kidney; conditions: in vivo, 24 h; procedure, shortened: as §2
Rattus norvegicus [4] = experiment: Distribution of Radioactivity in lungs of Fisher 344 Rats by intravenous administration of compound after 4 hour expressed as dose/gram; format: ADME, organism-based, Lung; conditions: in vivo; procedure, shortened: as §2
Mus musculus [5] = experiment: Distribution of Radioactivity in liver of CD-1 Mice by intravenous administration of compound after 1 day expressed as dose/gram; format: ADME, organism-based; conditions: in vivo, 24 h
Procedure, shortened: (§3)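 Female CD-1 mice, 7 1/2 weeks old (25-29 g), fed and watered ad libitum. Agent given in physiological saline, pH adjusted to 7.4 and filtered, by lateral tail vein injection under ether anesthesia. Tissues collected at 5 min, 1 h, 4 h and 1 day. Injectate samples counted as standard; results as mean % injected dose/g with range.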

Mus musculus [6] = experiment: Distribution of Radioactivity in spleen of CD-1 Mice by intravenous administration of compound after 1 day expressed as dose/gram; format: ADME, organism-based; conditions: in vivo, 24 h
Procedure, shortened: (§4)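 Female CD-1 mice, 7 1/2 weeks old (25-29 g), fed and watered ad libitum. Radiotracer in physiological saline, pH 7.4, filtered, injected via lateral tail vein under ether anesthesia. Tissues taken at 5 min, 1 h, 4 h or 1 day. Percent injected dose per gram calculated against assayed samples of the injected solution; mean with range reported.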

Mus musculus [7] = experiment: Distribution of Radioactivity in kidneys of CD-1 Mice by intravenous administration of compound after 5 minutes expressed as dose/gram; format: ADME, organism-based, Kidney; conditions: in vivo; procedure, shortened: as §3
Mus musculus [8] = experiment: Distribution of Radioactivity in blood of CD-1 Mice by intravenous administration of compound after 5 minutes expressed as dose/gram; format: ADME, organism-based; conditions: in vivo; procedure, shortened: as §3
Mus musculus [9] = experiment: Distribution of Radioactivity in lungs of CD-1 Mice by intravenous administration of compound after 4 hour expressed as dose/gram; format: ADME, organism-based, Lung; conditions: in vivo; procedure, shortened: as §3
Mus musculus [10] = experiment: Distribution of Radioactivity in liver of CD-1 Mice […] by intravenous administration of compound after 5 minutes expressed as dose/gram; format: ADME, organism-based; conditions: in vivo; procedure, shortened: as §3
Mus musculus [11] = experiment: Distribution of Radioactivity in kidneys of CD-1 Mice by intravenous administration of compound after 4 hr expressed as dose/gram; format: ADME, organism-based, Kidney; conditions: in vivo; procedure, shortened: as §3
Mus musculus [12] = experiment: Distribution of Radioactivity in blood of CD-1 Mice by intravenous administration of compound after 1 hr expressed as dose/gram; format: ADME, organism-based; conditions: in vivo; procedure, shortened: as §3
Rattus norvegicus [13] = experiment: Distribution of Radioactivity in spleen of Fisher 344 Rats by intravenous administration of compound after 4 hour expressed as dose/gram; format: ADME, organism-based; conditions: in vivo; procedure, shortened: as §1
Rattus norvegicus [14] = experiment: Distribution of Radioactivity in thymus of Fisher 344 Rats by intravenous administration of compound after 1 day expressed as dose/gram; format: ADME, organism-based; conditions: in vivo, 24 h; procedure, shortened: as §1
Mus musculus [15] = experiment: Distribution of Radioactivity in thymus of CD-1 Mice by intravenous administration of compound after 1 day expressed as dose/gram; format: ADME, organism-based; conditions: in vivo, 24 h; procedure, shortened: as §4
Rattus norvegicus [16] = experiment: Distribution of Radioactivity in pancreas of Fisher 344 Rats by intravenous administration of compound after 5 minutes expressed as dose/gram; format: ADME, organism-based; conditions: in vivo; procedure, shortened: as §2
Rattus norvegicus [17] = experiment: Distribution of Radioactivity in liver of Fisher 344 Rats by intravenous administration of compound after 1 hour expressed as dose/gram; format: ADME, organism-based; conditions: in vivo; procedure, shortened: as §2
Rattus norvegicus [18] = experiment: Distribution of Radioactivity in stomach of Fisher 344 Rats by intravenous administration of compound after 5 minutes expressed as dose/gram; format: ADME, organism-based; conditions: in vivo; procedure, shortened: as §1
Rattus norvegicus [19] = experiment: Distribution of Radioactivity in lungs of Fisher 344 Rats by intravenous administration of compound after 5 minutes expressed as dose/gram; format: ADME, organism-based, Lung; conditions: in vivo; procedure, shortened: as §2
Mus musculus [20] = experiment: Distribution of Radioactivity in liver of CD-1 Mice by intravenous administration of compound after 1 hr expressed as dose/gram; format: ADME, organism-based; conditions: in vivo; procedure, shortened: as §3
Rattus norvegicus [21] = experiment: Distribution of Radioactivity in blood of Fisher 344 Rats by intravenous administration of compound after 1 hour expressed as dose/gram; format: ADME, organism-based; conditions: in vivo; procedure, shortened: as §2
Mus musculus [22] = experiment: Distribution of Radioactivity in liver of CD-1 Mice by intravenous administration of compound after 4 hour expressed as dose/gram; format: ADME, organism-based; conditions: in vivo; procedure, shortened: as §3
Rattus norvegicus [23] = experiment: Distribution of Radioactivity in spleen of Fisher 344 Rats by intravenous administration of compound after 1 day expressed as dose/gram; format: ADME, organism-based; conditions: in vivo, 24 h; procedure, shortened: as §1
Rattus norvegicus [24] = experiment: Distribution of Radioactivity in blood of Fisher 344 Rats by intravenous administration of compound after 5 minutes expressed as dose/gram; format: ADME, organism-based; conditions: in vivo; procedure, shortened: as §2
Mus musculus [25] = experiment: Distribution of Radioactivity in spleen of CD-1 Mice by intravenous administration of compound after 5 minutes expressed as dose/gram; format: ADME, organism-based; conditions: in vivo; procedure, shortened: as §4
Rattus norvegicus [26] = experiment: Distribution of Radioactivity in liver of Fisher 344 Rats by intravenous administration of compound after 4 hour expressed as dose/gram; format: ADME, organism-based; conditions: in vivo; procedure, shortened: as §2
Rattus norvegicus [27] = experiment: Distribution of Radioactivity in spleen of Fisher 344 Rats by intravenous administration of compound after 5 minutes expressed as dose/gram; format: ADME, organism-based; conditions: in vivo; procedure, shortened: as §1
Rattus norvegicus [28] = experiment: Distribution of Radioactivity in small intestine of Fisher 344 Rats by intravenous administration of compound after 1 day expressed as dose/gram; format: ADME, organism-based; conditions: in vivo, 24 h; procedure, shortened: as §1
Mus musculus [29] = experiment: Distribution of Radioactivity in thymus of CD-1 Mice by intravenous administration of compound after 5 minutes expressed as dose/gram; format: ADME, organism-based; conditions: in vivo; procedure, shortened: as §4
Mus musculus [30] = experiment: Distribution of Radioactivity in kidneys of CD-1 Mice by intravenous administration of compound after 1 day expressed as dose/gram; format: ADME, organism-based, Kidney; conditions: in vivo, 24 h; procedure, shortened: as §3
Mus musculus [31] = experiment: Distribution of Radioactivity in pancreas of CD-1 Mice by intravenous administration of compound after 4 hr expressed as dose/gram; format: ADME, organism-based; conditions: in vivo; procedure, shortened: as §3
Mus musculus [32] = experiment: Distribution of Radioactivity in thymus of CD-1 Mice by intravenous administration of compound after 4 hr expressed as dose/gram; format: ADME, organism-based; conditions: in vivo; procedure, shortened: as §4
Rattus norvegicus [33] = experiment: Distribution of Radioactivity in small intestine of Fisher 344 Rats by intravenous administration of compound after 5 minutes expressed as dose/gram; format: ADME, organism-based; conditions: in vivo; procedure, shortened: as §1
Mus musculus [34] = experiment: Distribution of Radioactivity in stomach of CD-1 Mice by intravenous administration of compound after 4 hr expressed as dose/gram; format: ADME, organism-based; conditions: in vivo; procedure, shortened: as §4
Rattus norvegicus [35] = experiment: Distribution of Radioactivity in kidneys of Fisher 344 Rats by intravenous administration of compound after 5 minutes expressed as dose/gram; format: ADME, organism-based, Kidney; conditions: in vivo; procedure, shortened: as §2
Mus musculus [36] = experiment: Distribution of Radioactivity in pancreas of CD-1 Mice by intravenous administration of compound after 5 minutes expressed as dose/gram; format: ADME, organism-based; conditions: in vivo; procedure, shortened: as §3
Mus musculus [37] = experiment: Distribution of Radioactivity in lungs of CD-1 Mice by intravenous administration of compound after 1 hr expressed as dose/gram; format: ADME, organism-based, Lung; conditions: in vivo; procedure, shortened: as §3
Rattus norvegicus [38] = experiment: Distribution of Radioactivity in liver of Fisher 344 Rats by intravenous administration of compound after 5 minutes expressed as dose/gram; format: ADME, organism-based; conditions: in vivo; procedure, shortened: as §2
Mus musculus [39] = experiment: Distribution of Radioactivity in pancreas of CD-1 Mice by intravenous administration of compound after 1 hr expressed as dose/gram; format: ADME, organism-based; conditions: in vivo; procedure, shortened: as §3
Rattus norvegicus [40] = experiment: Distribution of Radioactivity in adrenals of Fisher 344 Rats by intravenous administration of compound after 1 day expressed as dose/gram; format: ADME, organism-based, Adrenal gland; conditions: in vivo, 24 h; procedure, shortened: as §2

beta-[103,106Ru]Ruthenocenylalanine
Injected (Rattus norvegicus [1]): 0.13% | Injected (Rattus norvegicus [2]): 0.15% | Injected (Rattus norvegicus [3]): 1.128% | Injected (Rattus norvegicus [4]): 0.124% | Injected (Mus musculus [5]): 0.508% | Injected (Mus musculus [6]): 0.189% | Injected (Mus musculus [7]): 15.745% | Injected (Mus musculus [8]): 6.768% | Injected (Mus musculus [9]): 0.47% | Injected (Mus musculus [10]): 7.75% | Injected (Mus musculus [11]): 1.321% | Injected (Mus musculus [12]): 1.039% | Injected (Rattus norvegicus [13]): 0.062% | Injected (Rattus norvegicus [14]): 0.024% | Injected (Mus musculus [15]): 0.138% | Injected (Rattus norvegicus [16]): 0.361% | Injected (Rattus norvegicus [17]): 1.27% | Injected (Rattus norvegicus [18]): 0.243% | Injected (Rattus norvegicus [19]): 1.123% | Injected (Mus musculus [20]): 1.784% | Injected (Rattus norvegicus [21]): 0.698% | Injected (Mus musculus [22]): 1.01% | Injected (Rattus norvegicus [23]): 0.065% | Injected (Rattus norvegicus [24]): 1.949% | Injected (Mus musculus [25]): 1.348% | Injected (Rattus norvegicus [26]): 0.278% | Injected (Rattus norvegicus [27]): 0.355% | Injected (Rattus norvegicus [28]): 0.044% | Injected (Mus musculus [29]): 2.579% | Injected (Mus musculus [30]): 0.871% | Injected (Mus musculus [31]): 0.16% | Injected (Mus musculus [32]): 0.195% | Injected (Rattus norvegicus [33]): 0.62% | Injected (Mus musculus [34]): 0.166% | Injected (Rattus norvegicus [35]): 5.44% | Injected (Mus musculus [36]): 1.749% | Injected (Mus musculus [37]): 1.015% | Injected (Rattus norvegicus [38]): 2.844% | Injected (Mus musculus [39]): 0.247% | Injected (Rattus norvegicus [40]): 0.044%
